According to ChEMBL document CHEMBL1649231, “In vitro activities of panduratin A against clinical Staphylococcus strains” (2009):
Values after ≈ are worked out from the molar mass of the structure shown.

Experiments:
Assay type in all cases: functional
[1] = tested on: Staphylococcus hominis; assay: Antimicrobial activity against methicillin-resistant coagulase-negative Staphylococcus hominis assessed as resistant isolates after 24 hrs by broth microdilution method
[2] = tested on: Staphylococcus simulans; assay: Antimicrobial activity against methicillin-resistant coagulase-negative Staphylococcus simulans assessed as resistant isolates after 24 hrs by broth microdilution method
[3] = tested on: Staphylococcus aureus; assay: Antimicrobial activity against methicillin-resistant Staphylococcus aureus after 24 hrs by broth microdilution method
Summary of the method: (§1)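 Clinical isolates came from blood, body fluids, genital secretions, pus or sputum, identified conventionally or by Vitek. MICs were run by CLSI M7-A6 broth microdilution in Mueller-Hinton broth with 5 × 10^5 CFU/ml inoculum. Agents were twofold serially diluted, starting from 10% DMSO. Drug-free and uninoculated controls were included. Plates were incubated aerobically at 37°C for 24 h; MIC is the lowest concentration giving no visible growth.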

[4] = tested on: Staphylococcus epidermidis; assay: Antimicrobial activity against methicillin-susceptible coagulase-negative Staphylococcus epidermidis assessed as resistant isolates after 24 hrs by broth microdilution method
[5] = tested on: Staphylococcus simulans; assay: Antimicrobial activity against methicillin-resistant coagulase-negative Staphylococcus simulans assessed as susceptible isolates after 24 hrs by broth microdilution method
[6] = tested on: Staphylococcus aureus; assay: Bactericidal activity against methicillin-susceptible Staphylococcus aureus after 24 hrs by plate counting method
Summary of the method: (§2)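 Clinical staphylococcal isolates from patient body fluids, blood, genital secretions, pus or sputum; species by conventional methods or Vitek. Twofold dilutions in Mueller-Hinton broth, inoculum 5 × 10^5 CFU/ml, 37°C aerobic 24 h (CLSI M7-A6 microdilution). About 100 μl from each well without visible growth spread on MHA; 37°C 24 h. MBC = lowest concentration giving no growth on agar.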

[7] = tested on: Staphylococcus aureus; assay: Antimicrobial activity against methicillin-susceptible Staphylococcus aureus assessed as resistant isolates after 24 hrs by broth microdilution method
[8] = tested on: Staphylococcus simulans; assay: Antimicrobial activity against methicillin-susceptible coagulase-negative Staphylococcus simulans after 24 hrs by broth microdilution method; summary of the method: as §1
[9] = tested on: Staphylococcus haemolyticus; assay: Antimicrobial activity against methicillin-resistant coagulase-negative Staphylococcus haemolyticus assessed as resistant isolates after 24 hrs by broth microdilution method
[10] = tested on: Staphylococcus simulans; assay: Antimicrobial activity against methicillin-susceptible coagulase-negative Staphylococcus simulans assessed as susceptible isolates after 24 hrs by broth microdilution method
Summary of the method: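 Clinical isolates from blood, body fluids, pus, sputum or genital secretions, identified conventionally or by Vitek, were tested alongside ATCC 29213 and ATCC 12228 controls. CLSI M7-A6 broth microdilution in Mueller-Hinton broth used twofold dilutions from a 10% DMSO solution and 5 × 10^5 CFU/ml inoculum. Drug-free and uninoculated wells served as controls; incubation was aerobic at 37°C for 24 h. MIC was the lowest concentration with no visible growth.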

[11] = tested on: Staphylococcus hominis; assay: Antimicrobial activity against methicillin-resistant coagulase-negative Staphylococcus hominis assessed as intermediate resistant isolates after 24 hrs by broth microdilution method
[12] = tested on: Staphylococcus haemolyticus; assay: Antimicrobial activity against methicillin-resistant coagulase-negative Staphylococcus haemolyticus assessed as susceptible isolates after 24 hrs by broth microdilution method
[13] = tested on: Staphylococcus simulans; assay: Bactericidal activity against methicillin-susceptible coagulase-negative Staphylococcus simulans after 24 hrs by plate counting method; summary of the method: as §2
[14] = tested on: Mammaliicoccus sciuri; assay: Antimicrobial activity against methicillin-susceptible coagulase-negative Staphylococcus sciuri after 24 hrs by broth microdilution method; summary of the method: as §1
[15] = tested on: Staphylococcus simulans; assay: Bactericidal activity against methicillin-resistant coagulase-negative Staphylococcus simulans after 24 hrs by plate counting method; summary of the method: as §2
[16] = tested on: Staphylococcus haemolyticus; assay: Antimicrobial activity against methicillin-susceptible coagulase-negative Staphylococcus haemolyticus after 24 hrs by broth microdilution method; summary of the method: as §1
[17] = tested on: Staphylococcus simulans; assay: Antimicrobial activity against methicillin-susceptible coagulase-negative Staphylococcus simulans assessed as resistant isolates after 24 hrs by broth microdilution method
[18] = tested on: Mammaliicoccus sciuri; assay: Antimicrobial activity against methicillin-susceptible coagulase-negative Staphylococcus sciuri assessed as resistant isolates after 24 hrs by broth microdilution method
[19] = tested on: Staphylococcus haemolyticus; assay: Antimicrobial activity against methicillin-resistant coagulase-negative Staphylococcus haemolyticus assessed as intermediate resistant isolates after 24 hrs by broth microdilution method
[20] = tested on: Mammaliicoccus sciuri; assay: Antimicrobial activity against methicillin-resistant coagulase-negative Staphylococcus sciuri after 24 hrs by broth microdilution method; summary of the method: as §1
[21] = tested on: Staphylococcus aureus; assay: Antimicrobial activity against methicillin-susceptible Staphylococcus aureus assessed as intermediate resistant isolates after 24 hrs by broth microdilution method
[22] = tested on: Staphylococcus hominis; assay: Antimicrobial activity against methicillin-resistant coagulase-negative Staphylococcus hominis assessed as susceptible isolates after 24 hrs by broth microdilution method
[23] = tested on: Staphylococcus epidermidis; assay: Antimicrobial activity against methicillin-resistant coagulase-negative Staphylococcus epidermidis assessed as resistant isolates after 24 hrs by broth microdilution method
[24] = tested on: Mammaliicoccus sciuri; assay: Bactericidal activity against methicillin-susceptible coagulase-negative Staphylococcus sciuri after 24 hrs by plate counting method; summary of the method: as §2
[25] = tested on: Staphylococcus aureus; assay: Antimicrobial activity against methicillin-susceptible Staphylococcus aureus after 24 hrs by broth microdilution method; summary of the method: as §1
[26] = tested on: Staphylococcus hominis; assay: Antimicrobial activity against methicillin-susceptible coagulase-negative Staphylococcus hominis assessed as susceptible isolates after 24 hrs by broth microdilution method
[27] = tested on: Staphylococcus epidermidis; assay: Bactericidal activity against methicillin-resistant coagulase-negative Staphylococcus epidermidis after 24 hrs by plate counting method
[28] = tested on: Mammaliicoccus sciuri; assay: Bactericidal activity against methicillin-resistant coagulase-negative Staphylococcus sciuri after 24 hrs by plate counting method; summary of the method: as §2
[29] = tested on: Mammaliicoccus sciuri; assay: Antimicrobial activity against methicillin-resistant coagulase-negative Staphylococcus sciuri assessed as susceptible isolates after 24 hrs by broth microdilution method
[30] = tested on: Staphylococcus aureus; assay: Antimicrobial activity against methicillin-resistant Staphylococcus aureus assessed as intermediate resistant isolates after 24 hrs by broth microdilution method
[31] = tested on: Staphylococcus haemolyticus; assay: Bactericidal activity against methicillin-resistant coagulase-negative Staphylococcus haemolyticus after 24 hrs by plate counting method
[32] = tested on: Staphylococcus epidermidis; assay: Bactericidal activity against methicillin-susceptible coagulase-negative Staphylococcus epidermidis after 24 hrs by plate counting method; summary of the method: as §2
[33] = tested on: Staphylococcus epidermidis; assay: Antimicrobial activity against methicillin-resistant coagulase-negative Staphylococcus epidermidis assessed as susceptible isolates after 24 hrs by broth microdilution method
[34] = tested on: Staphylococcus hominis; assay: Antimicrobial activity against methicillin-susceptible coagulase-negative Staphylococcus hominis after 24 hrs by broth microdilution method; summary of the method: as §1
[35] = tested on: Staphylococcus hominis; assay: Antimicrobial activity against methicillin-susceptible coagulase-negative Staphylococcus hominis assessed as intermediate resistant isolates after 24 hrs by broth microdilution method; conditions: pooled result: one value given for 5 cell lines, strains, targets or settings
[36] = tested on: Staphylococcus simulans; assay: Antimicrobial activity against methicillin-resistant coagulase-negative Staphylococcus simulans assessed as intermediate resistant isolates after 24 hrs by broth microdilution method
[37] = Staphylococcus epidermidis, 24 h

CN(C)[C@@H]1C(O)=C(C(N)=O)C(=O)[C@@]2(O)C(O)=C3C(=O)c4c(O)cccc4[C@@](C)(O)[C@H]3C[C@@H]12 [TETRACYCLINE]
Activity [1]: 75%
Activity [2]: 75%
MIC50 [3]: 16 µg/mL (≈ 36 µM)
MIC90 [3]: 32 µg/mL (≈ 72 µM)
Activity [4]: 12%
Activity [5]: 7%
MBC50 [6]: 8 µg/mL (≈ 18 µM)
MBC90 [6]: 32 µg/mL (≈ 72 µM)
MBC ([6]; Staphylococcus aureus, 24 h): 1 µg/mL (≈ 2.25 µM)
Activity [7]: 11%
MIC [8]: 0.5 µg/mL (≈ 1.13 µM)
MIC50 [8]: 0.5 µg/mL (≈ 1.13 µM)
MIC90 [8]: 32 µg/mL (≈ 72 µM)
Activity [9]: 75%
Activity [10]: 69%
Activity [11]: 7%
Activity [12]: 18%
MBC50 [13]: 8 µg/mL (≈ 18 µM)
MBC90 [13]: 128 µg/mL (≈ 288 µM)
MBC ([13]; Staphylococcus simulans, 24 h): 1 µg/mL (≈ 2.25 µM)
MIC [14]: 0.5 µg/mL (≈ 1.13 µM)
MIC50 [14]: 0.5 µg/mL (≈ 1.13 µM)
MIC90 [14]: 32 µg/mL (≈ 72 µM)
MBC50 [15]: 4 µg/mL (≈ 9 µM)
MBC ([15]; Staphylococcus simulans, 24 h): 0.5 µg/mL (≈ 1.13 µM)
MIC [16]: 0.5 µg/mL (≈ 1.13 µM)
MIC50 [16]: 0.5 µg/mL (≈ 1.13 µM)
MIC90 [16]: 32 µg/mL (≈ 72 µM)
Activity [17]: 4%
Activity [18]: 12%
Activity [19]: 7%
MIC50 [20]: 1 µg/mL (≈ 2.25 µM)
MIC90 [20]: 64 µg/mL (≈ 144 µM)
Activity [21]: 19%
Activity [22]: 18%
Activity [23]: 75%
MBC50 [24]: 8 µg/mL (≈ 18 µM)
MBC90 [24]: 128 µg/mL (≈ 288 µM)
MBC ([24]; Mammaliicoccus sciuri, 24 h): 1 µg/mL (≈ 2.25 µM)
MIC50 [25]: 4 µg/mL (≈ 9 µM)
MIC90 [25]: 8 µg/mL (≈ 18 µM)
Activity [26]: 69%
MBC50 [27]: 4 µg/mL (≈ 9 µM)
MBC [27, 37]: 0.5 µg/mL (≈ 1.13 µM)
MBC50 [28]: 4 µg/mL (≈ 9 µM)
MBC ([28]; Mammaliicoccus sciuri, 24 h): 0.5 µg/mL (≈ 1.13 µM)
Activity [29]: 7%
Activity [30]: 0%
MBC50 [31]: 4 µg/mL (≈ 9 µM)
MBC ([31]; Staphylococcus haemolyticus, 24 h): 0.5 µg/mL (≈ 1.13 µM)
MBC50 [32]: 8 µg/mL (≈ 18 µM)
MBC90 [32]: 128 µg/mL (≈ 288 µM)
MBC [32, 37]: 1 µg/mL (≈ 2.25 µM)
Activity [33]: 18%
MIC [34]: 0.5 µg/mL (≈ 1.13 µM)
MIC50 [34]: 0.5 µg/mL (≈ 1.13 µM)
MIC90 [34]: 32 µg/mL (≈ 72 µM)
Activity [35]: 19%
Activity [36]: 7%
